Results taken from ChEMBL document CHEMBL4428038, “Overcoming chloroquine resistance in malaria: Design, synthesis and structure-activity relationships of novel chemoreversal agents” (Eur J Med Chem, 2016).
Calls of active or inactive are those of the source. The rule behind the calls is not given here.

Tests used:
[1] = test system: Plasmodium falciparum; assay: Intrinsic antimalarial activity against chloroquine-sensitive Plasmodium falciparum 3D7 isolate MRA-102 assessed as reduction in parasite viability at 500 nM; assay type: functional, organism-based
[2] = test system: T1, Chloroquine resistance transporter (Plasmodium falciparum), Q9N623 [K76T]; assay: Inhibition of CRT K76T mutant in chloroquine-resistant Plasmodium falciparum Dd2 isolate MRA-156 assessed as reversal of chloroquine resistance by measuring reduction in chloroquine IC50 at 500 nM relative to chloroquine alone
T1 sequence (whole entry): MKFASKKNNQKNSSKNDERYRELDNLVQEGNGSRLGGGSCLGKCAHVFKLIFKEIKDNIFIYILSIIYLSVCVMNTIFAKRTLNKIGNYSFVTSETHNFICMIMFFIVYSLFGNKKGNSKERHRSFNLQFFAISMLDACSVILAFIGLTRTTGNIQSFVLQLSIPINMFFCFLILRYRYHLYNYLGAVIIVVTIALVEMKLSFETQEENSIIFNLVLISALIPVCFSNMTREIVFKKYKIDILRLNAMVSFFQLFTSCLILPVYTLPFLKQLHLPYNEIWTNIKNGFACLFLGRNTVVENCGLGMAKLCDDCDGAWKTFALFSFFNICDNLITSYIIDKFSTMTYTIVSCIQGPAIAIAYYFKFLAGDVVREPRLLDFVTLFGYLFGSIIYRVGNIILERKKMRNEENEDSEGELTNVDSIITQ

[3] = test system: Plasmodium falciparum; assay: Intrinsic antimalarial activity against chloroquine/artemisinin-resistant Plasmodium falciparum ARS272 harboring CRT K76T mutant assessed as reduction in parasite viability at 500 nM; assay type: functional, organism-based
[4] = Therapeutic index, ratio of IC50 for human AC10 cells to EC50 for chloroquine-resistant Plasmodium falciparum K1 isolate MRA-159 CRT CVIET haplotype mutant; assay type: toxicity; settings: read-out: Ratio IC50/EC50
Summary of the method: (§1)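 Host-cell IC50 was measured by ATP-luminescence viability assay in TAMH hepatocytes (mean of n = 4 independent determinations) or AC10 cardiomyocytes. Each IC50 was divided by the K1 EC50, the concentration of chemoreversal agent that halves the chloroquine concentration needed for 50% parasite inhibition.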

[5] = test system: T1, Chloroquine resistance transporter (Plasmodium falciparum), Q9N623 [K76T]; assay: Inhibition of CRT K76T mutant in chloroquine-resistant Plasmodium falciparum NHP4559 assessed as reversal of chloroquine resistance by measuring reduction in chloroquine IC50 at 500 nM relative to chloroquine alone
[6] = Cytotoxicity against human AC10 cells assessed as reduction in cell viability by CellTiter-Glo assay; assay type: cell-based
Summary of the method: (§2)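 For TAMH (hepatocyte line) and AC10 (cardiomyocyte line), viability was read by ATP luminescence (CellTiter-Glo), and the value reported is IC50.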

[7] = test system: Plasmodium falciparum; assay: Potentiation of chloroquine-induced antimalarial activity against chloroquine-sensitive Plasmodium falciparum HB3 isolate MRA-155 assessed as reduction in chloroquine IC50 at 500 nM relative to chloroquine alone; assay type: functional
[8] = test system: Plasmodium falciparum K1; assay: Inhibition of CRT CVIET haplotype mutant in chloroquine-resistant Plasmodium falciparum K1 isolate MRA-159 assessed as reversal of chloroquine resistance by measuring reduction in chloroquine IC50 at 500 nM relative to chloroquine alone
[9] = test system: Plasmodium falciparum K1; assay: Inhibition of CRT CVIET haplotype mutant in Plasmodium falciparum K1 isolate MRA-159 infected in erythrocytes assessed as chloroquine-coumarin probe accumulation at 10 uM after 10 hrs by Hoechst 33342 staining based flow cytometry (reference value: 35.57 +/- 3.84%); assay type: cell-based; design: scale not given: the % may be the effect or the level left
Summary of the method: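 Infected erythrocyte cultures at 2.5% hematocrit and 7–12% parasitemia, synchronized to late-ring/early-trophozoite stage, were incubated with chloroquine-coumarin probe plus test agent for 10 h at 37 C. Cells were then washed, resuspended in PBS and read by flow cytometry (405 nm excitation, 450/50 filter). Hoechst-stained duplicate wells set parasitemia. Uptake = % infected erythrocytes fluorescent. Controls: PBS (negative), desipramine and parent compound (positive). ≥3 independent experiments; mean ± SEM.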

[10] = test system: Plasmodium falciparum; assay: Intrinsic antimalarial activity against chloroquine/artemisinin-resistant Plasmodium falciparum NHP4773 harboring CRT K76T mutant assessed as reduction in parasite viability at 500 nM; assay type: functional, organism-based
[11] = test system: T1, Chloroquine resistance transporter (Plasmodium falciparum), Q9N623 [K76T]; assay: Inhibition of CRT K76T mutant in chloroquine/artemisinin-resistant Plasmodium falciparum ARS272 assessed as reversal of chloroquine resistance by measuring reduction in chloroquine IC50 at 500 nM relative to chloroquine alone
[12] = Resistance index, ratio of chloroquine IC50 for intermediate chloroquine-resistant Plasmodium falciparum 7G8 isolate MRA-154 CRT SVMNT haplotype mutant to chloroquine IC50 for chloroquine-sensitive Plasmodium falciparum 3D7 isolate MRA-102 at 500 nM
Summary of the method: (§3)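 Chloroquine IC50 was measured with the chemoreversal agent fixed at 500 nM in K1 or 7G8 and in sensitive 3D7 (means, n = 3). The resistance ratio is the chloroquine IC50 in K1 or 7G8 divided by the chloroquine IC50 in 3D7.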

[13] = test system: TAMH; assay: Cytotoxicity against TAMH assessed as reduction in cell viability by CellTiter-Glo assay; assay type: cell-based; settings: Mus musculus; summary of the method: as §2
[14] = test system: Plasmodium falciparum; assay: Intrinsic antimalarial activity against chloroquine-sensitive Plasmodium falciparum HB3 isolate MRA-155 assessed as reduction in parasite viability at 500 nM; assay type: functional, organism-based
[15] = test system: Plasmodium falciparum; assay: Intrinsic antimalarial activity against chloroquine-resistant Plasmodium falciparum NHP4559 harboring CRT K76T mutant assessed as reduction in parasite viability at 500 nM; assay type: functional, organism-based
[16] = Therapeutic index, ratio of IC50 for TAMH to EC50 for chloroquine-resistant Plasmodium falciparum K1 isolate MRA-159 CRT CVIET haplotype mutant; assay type: toxicity; settings: mouse, TAMH cells; read-out: Ratio IC50/EC50; summary of the method: as §1
[17] = test system: Plasmodium falciparum; assay: Intrinsic antimalarial activity against chloroquine-resistant Plasmodium falciparum Dd2 isolate MRA-156 harboring CRT K76T mutant assessed as reduction in parasite viability at 500 nM; assay type: functional, organism-based
[18] = Permeability of compound incubated for 6 hrs at pH 7.4 by PAMPA; assay type: ADME; settings: read-out: Peff
[19] = Permeability of compound incubated for 16 hrs at pH 7.4 by PAMPA; assay type: ADME; settings: read-out: Peff
[20] = test system: Plasmodium falciparum; assay: Intrinsic antimalarial activity against chloroquine/artemisinin-resistant Plasmodium falciparum ARS233 harboring CRT K76T mutant assessed as reduction in parasite viability at 500 nM; assay type: functional, organism-based
[21] = Resistance index, ratio of chloroquine IC50 for chloroquine-resistant Plasmodium falciparum K1 isolate MRA-159 CRT CVIET haplotype mutant to chloroquine IC50 for chloroquine-sensitive Plasmodium falciparum 3D7 isolate MRA-102 at 500 nM; summary of the method: as §3
[22] = Inhibition of CRT CVIET haplotype mutant in chloroquine-resistant Plasmodium falciparum K1 isolate MRA-159 assessed as reversal of chloroquine resistance by measuring reduction in chloroquine IC50 relative to chloroquine alone
Summary of the method: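 Chloroquine IC50 was determined in the presence of a fixed 500 nM chemoreversal agent, against chloroquine alone. The RMI is the ratio of chloroquine IC50 with agent to chloroquine IC50 alone. Mean of n = 3; two-tailed t test versus chloroquine without agent.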

[23] = test system: Plasmodium falciparum; assay: Intrinsic antimalarial activity against chloroquine-resistant Plasmodium falciparum K1 isolate MRA-159 harboring CRT CVIET haplotype mutant assessed as reduction in parasite viability at 500 nM; assay type: functional, organism-based
[24] = test system: Plasmodium falciparum; assay: Intrinsic antimalarial activity against intermediate chloroquine-resistant Plasmodium falciparum 7G8 isolate MRA-154 harboring CRT SVMNT haplotype mutant assessed as reduction in parasite viability at 500 nM; assay type: functional, organism-based
[25] = test system: Plasmodium falciparum 7G8; assay: Inhibition of CRT SVMNT haplotype mutant in intermediate chloroquine-resistant Plasmodium falciparum 7G8 isolate MRA-154 t assessed as reversal of chloroquine resistance by measuring reduction in chloroquine IC50 at 500 nM relative to chloroquine alone
[26] = test system: T1, Chloroquine resistance transporter (Plasmodium falciparum), Q9N623 [K76T]; assay: Inhibition of CRT K76T mutant in chloroquine/artemisinin-resistant Plasmodium falciparum ARS233 assessed as reversal of chloroquine resistance by measuring reduction in chloroquine IC50 at 500 nM relative to chloroquine alone
[27] = Aqueous kinetic solubility of compound in pH 7.4 solution incubated for 24 hrs; assay type: physicochemical; settings: aqueous solution pH 7.4, pH 7.4; read-out: Kinetic_solubility
[28] = test system: Plasmodium falciparum; assay: Potentiation of chloroquine-induced antimalarial activity against chloroquine-sensitive Plasmodium falciparum 3D7 isolate MRA-102 assessed as reduction in chloroquine IC50 at 500 nM relative to chloroquine alone; assay type: functional
[29] = test system: T1, Chloroquine resistance transporter (Plasmodium falciparum), Q9N623 [K76T]; assay: Inhibition of CRT K76T mutant in chloroquine/artemisinin-resistant Plasmodium falciparum NHP4773 assessed as reversal of chloroquine resistance by measuring reduction in chloroquine IC50 at 500 nM relative to chloroquine alone

Structure (SMILES): NC(=O)C(CCN1CCC(O)(c2ccc(Cl)cc2)CC1)(c1ccccc1)c1ccccc1
- Activity [1]: inactive
- Ratio IC50 [2]: 1.16
- Activity [3]: inactive
- selectivity ratio [4]: 94
- Ratio IC50 [5]: 1.01
- IC50 [6]: 45.2 µM
- Ratio IC50 [7]: 1.06
- Ratio IC50 [8]: 0.89
- Activity [9]: 73.5%
- Activity [10]: inactive
- Ratio IC50 [11]: 0.94
- Ratio IC50 [12]: 6.2
- IC50 [13]: 101 µM
- Activity [14]: inactive
- Activity [15]: inactive
- selectivity ratio [16]: 210
- Activity [17]: inactive
- Papp at 6 h [18]: 0.65 ×10⁻⁶ cm/s
- Papp at 16 h [19]: 1.78 ×10⁻⁶ cm/s
- Activity [20]: inactive
- Ratio IC50 [21]: 14.8
- EC50 [22]: 0.482 µM
- Activity [23]: inactive
- Activity [24]: inactive
- Ratio IC50 [25]: 1.25
- Ratio IC50 [26]: 0.91
- solubility kinetic at 24 h [27]: > 450 µg/mL
- Ratio IC50 [28]: 1.23
- Ratio IC50 [29]: 0.96
